# Test system: L1210
# Test: Activity against lymphocytic murine leukemia cell line L1210 using MTS/PES microculture tetrazolium assay
# Assay type: functional, cell-based
# Settings: Mus musculus
# Summary of the method: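 L1210 cells kept in RPMI-1640 with 10% FBS and penicillin/streptomycin, 37 °C, 5% CO2. Seeded at 1×10^5/mL. DMSO stocks diluted in medium to six concentrations, 2×10⁻³ to 1×10⁻⁸ M, in triplicate; final DMSO 1% at top dose, otherwise <0.25%. Incubated 65 h, then MTS/PES for 3 h, A490. Inhibition relative to DMSO control; IC50 by probit regression; repeated at least twice.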
row,Structure (SMILES),IC50 [µM]
1,O=C(NO)N/N=C/c1cccc([N+](=O)[O-])c1,399
2,CC(=O)Nc1ccc(/C=N/NC(=O)NO)cc1,944
3,COc1ccc(/C=N/NC(=O)NO)cc1,317
4,O=C(NO)N/N=C/c1ccc(O)c(O)c1O,2.7
5,O=C(NO)N/N=C/c1c2ccccc2c(Cl)c2ccccc12,5.4
6,O=C(NO)N/N=C/c1ccc2c(c1)OCCO2,178
7,Cc1c2ccccc2c(/C=N/NC(=O)NO)c2ccccc12,4.4
8,O=C(NO)N/N=C/c1c[nH]c2ccccc12,477
9,O=C(NO)N/N=C/c1ccc(OCc2ccccc2)cc1,48.1
10,O=C(NO)N/N=C/c1ccc([N+](=O)[O-])s1,10.6
11,O=C(NO)N/N=C/c1cc(Br)ccc1O,10.1
12,N#Cc1ccc(/C=N/NC(=O)NO)cc1,208
13,COc1cccc(/C=N/NC(=O)NO)c1,369
14,COc1ccc(OC)c(/C=N/NC(=O)NO)c1,30.1
15,O=C(NO)N/N=C/c1ccc(-c2ccccc2)cc1,42.7
16,COc1ccc(/C=N/NC(=O)NO)c(O)c1,60.2

row,Structure (SMILES),IC50 [µM]
1,CC(C)c1ccc2occ(/C=N/NC(=O)NO)c(=O)c2c1,32.2
2,O=C(NO)N/N=C/c1cccc(C(F)(F)F)c1,39.5
3,Cc1cccc(/C=N/NC(=O)NO)n1,891
4,NNC(=O)NO,282
5,O=C(NO)N/N=C/c1cc(Br)cc(Br)c1O,7.2
6,O=C(NO)N/N=C/c1ccc(O)cc1O,131
7,O=C(NO)N/N=C/c1cc([N+](=O)[O-])cc([N+](=O)[O-])c1O,821
8,COc1cc(Br)cc(/C=N/NC(=O)NO)c1O,37.7
9,CN(C)c1ccc(/C=N/NC(=O)NO)cc1,446
10,O=C(NO)N/N=C/c1cccnc1,607
11,O=C(NO)N/N=C/c1cccc(I)c1,80.4
12,O=C(NO)N/N=C/c1coc2c(Cl)cc(Cl)cc2c1=O,28.2
13,O=C(NO)N/N=C/c1cc(I)cc(I)c1O,4.7
14,O=C(NO)N/N=C/c1cc(Cl)cc(Cl)c1O,6.5
15,COc1cc(O)c(/C=N/NC(=O)NO)c(OC)c1,91.4
16,NNC(N)=O [HYDRAZINECARBOXAMIDE],> 2190

# Reference: ChEMBL document CHEMBL1135806, “Synthesis, biological evaluation, and quantitative structure-activity relationship analysis of new Schiff bases of hydroxysemicarbazide as potential antitumor agents” (J Med Chem, 2002)
